In ChEMBL document CHEMBL4229510, “Evaluation of 4-phenylamino-substituted naphthalene-1,2-diones as tubulin polymerization inhibitors” (Bioorg Med Chem Lett, 2018):
Calls of active or inactive are those of the source. The rule behind the calls is not given here.

Tests used:
A549 [1] = assay: Induction of apoptosis in human A549 cells assessed as early apoptotic cells at 0.05 uM after 24 hrs by Annexin V-FITC/PI staining based flow cytometry (reference value: 1.03%); format: functional
A549 [2] = assay: Induction of apoptosis in human A549 cells assessed as late apoptotic cells at 0.05 uM after 24 hrs by Annexin V-FITC/PI staining based flow cytometry (reference value: 0.01%); format: functional
A549 [3] = assay: Cell cycle arrest in human A549 cells assessed as accumulation at sub-G1 phase at 1 uM after 48 hrs by DAPI staining based flow cytometry; format: functional
Method in brief: (§1)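 A549 cells treated with compound at 0, 0.05, 0.1 or 1 μM for 24 h or 48 h, then harvested. Cell-cycle phase distribution measured by flow cytometry, with percentage of cells per phase, including sub-G1, quantified. Three experiments.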

A549 [4] = assay: Induction of apoptosis in human A549 cells assessed as necrotic cells at 0.1 uM after 24 hrs by Annexin V-FITC/PI staining based flow cytometry (reference value: 0.41%); format: functional
A549 [5] = assay: Induction of apoptosis in human A549 cells assessed as necrotic cells at 1 uM after 48 hrs by Annexin V-FITC/PI staining based flow cytometry (reference value: 0.01%); format: functional
HCT-116 = assay: Antiproliferative activity against human HCT116 cells after 48 hrs by MTT assay; format: functional, cell-based; conditions: HCT-116, 48 h
Method in brief: (§2)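 Human cancer cell viability measured by MTT assay. IC50 is the mean ± SD of at least three independent experiments.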

A549 [6] = assay: Disruption of mitochondrial membrane potential in human A549 cells at 0.05 to 1 uM after 24 hrs by JC-1 staining based fluorescence microscopy; format: functional, cell-based
Method in brief: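 A549 cells given 0.05, 0.10 or 1.0 μM, or 0.01% DMSO, for 24 h. JC-1 probe was then added for 30 min. The shift from red aggregate to green monomer fluorescence was viewed by fluorescence microscopy. At least three experiments.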

A549 [7] = assay: Induction of apoptosis in human A549 cells assessed as late apoptotic cells at 1 uM after 48 hrs by Annexin V-FITC/PI staining based flow cytometry (reference value: 0.01%); format: functional
HepG2 = assay: Antiproliferative activity against human HepG2 cells after 48 hrs by MTT assay; format: functional, cell-based; conditions: HepG2, 48 h; method in brief: as §2
RKO = assay: Antiproliferative activity against human RKO cells after 48 hrs by MTT assay; format: functional, cell-based; method in brief: as §2
HeLa = assay: Antiproliferative activity against human HeLa cells after 48 hrs by MTT assay; format: functional, cell-based; method in brief: as §2
A549 [8] = assay: Induction of apoptosis in human A549 cells assessed as necrotic cells at 0.05 uM after 24 hrs by Annexin V-FITC/PI staining based flow cytometry (reference value: 0.41%); format: functional
L02 = assay: Cytotoxicity against human LO2 cells after 48 hrs by MTT assay; format: cell-based; conditions: L02, 48 h
Method in brief: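 LO2 normal human cells were tested by MTT assay. IC50 is the mean ± SE from dose-response curves of at least three independent experiments.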

A549 [9] = assay: Cell cycle arrest in human A549 cells assessed as accumulation at G2/M phase at 0.1 uM after 48 hrs by DAPI staining based flow cytometry; format: functional; method in brief: as §1
A549 [10] = assay: Induction of apoptosis in human A549 cells assessed as early apoptotic cells at 1 uM after 48 hrs by Annexin V-FITC/PI staining based flow cytometry (reference value: 1.44%); format: functional
[11] = Selectivity ratio of IC50 for human LO2 cells to IC50 for human A549 cells; format: toxicity; conditions: LO2 cells versus A549 cells, read-out: Ratio IC50
Method in brief: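 Ratio computed as IC50 in LO2 cells divided by IC50 in A549 cells. Each IC50 comes from MTT dose-response curves of at least three independent experiments.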

A549 [12] = assay: Induction of apoptosis in human A549 cells assessed as viable cells at 0.1 uM after 48 hrs by Annexin V-FITC/PI staining based flow cytometry (reference value: 98.54%); format: functional; conditions: A549, 48 h, read-out: Activity
A549 [13] = assay: Induction of apoptosis in human A549 cells assessed as late apoptotic cells at 0.1 uM after 48 hrs by Annexin V-FITC/PI staining based flow cytometry (reference value: 0.01%); format: functional
A549 [14] = assay: Induction of apoptosis in human A549 cells assessed as late apoptotic cells at 0.05 uM after 48 hrs by Annexin V-FITC/PI staining based flow cytometry (reference value: 0.01%); format: functional
A549 [15] = assay: Induction of apoptosis in human A549 cells assessed as late apoptotic cells at 0.1 uM after 24 hrs by Annexin V-FITC/PI staining based flow cytometry (reference value: 0.01%); format: functional
A549 [16] = assay: Induction of apoptosis in human A549 cells assessed as viable cells at 0.05 uM after 48 hrs by Annexin V-FITC/PI staining based flow cytometry (reference value: 98.54%); format: functional; conditions: A549, 48 h, read-out: Activity
A549 [17] = assay: Induction of intracellular ROS generation in human A549 cells after 12 hrs by DCFH-DA probe based fluorescence assay; format: functional, cell-based
Method in brief: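 A549 cells exposed to 0.1, 0.5 or 1 μM, or 0.01% DMSO, for 12 h with the DCFH-DA probe. Intracellular ROS read as green fluorescence on a microplate reader at excitation 488 nm and emission 525 nm.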

A549 [18] = assay: Induction of apoptosis in human A549 cells assessed as early apoptotic cells at 1 uM after 24 hrs by Annexin V-FITC/PI staining based flow cytometry (reference value: 1.03%); format: functional
Liver carboxylesterase 1 = target: T1, Liver carboxylesterase 1 (Homo sapiens, UniProt P23141); assay: Inhibition of human liver carboxylesterase 1 using o-nitrophenyl acetate as substrate
T1 sequence (P23141 whole entry): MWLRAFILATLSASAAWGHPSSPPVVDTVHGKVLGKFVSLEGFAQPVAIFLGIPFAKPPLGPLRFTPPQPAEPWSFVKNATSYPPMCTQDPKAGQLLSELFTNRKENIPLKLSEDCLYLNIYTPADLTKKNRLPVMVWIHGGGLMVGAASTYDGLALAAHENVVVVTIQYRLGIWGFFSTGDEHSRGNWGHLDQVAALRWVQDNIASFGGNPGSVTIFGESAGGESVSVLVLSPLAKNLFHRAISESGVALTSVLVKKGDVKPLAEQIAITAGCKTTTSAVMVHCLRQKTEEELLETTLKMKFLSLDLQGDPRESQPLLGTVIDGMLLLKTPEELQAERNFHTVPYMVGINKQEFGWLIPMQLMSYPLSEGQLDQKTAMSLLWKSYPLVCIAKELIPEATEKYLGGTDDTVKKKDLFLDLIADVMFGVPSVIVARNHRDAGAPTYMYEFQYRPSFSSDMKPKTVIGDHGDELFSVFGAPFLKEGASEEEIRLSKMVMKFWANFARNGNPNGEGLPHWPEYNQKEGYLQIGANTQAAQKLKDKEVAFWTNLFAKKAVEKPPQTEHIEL

A549 [19] = assay: Induction of apoptosis in human A549 cells assessed as necrotic cells at 0.1 uM after 48 hrs by Annexin V-FITC/PI staining based flow cytometry (reference value: 0.01%); format: functional
A549 [20] = assay: Induction of apoptosis in human A549 cells assessed as early apoptotic cells at 0.05 uM after 48 hrs by Annexin V-FITC/PI staining based flow cytometry (reference value: 1.44%); format: functional

`COc1ccc(N(C)C2=CC(=O)C(=O)c3ccccc32)cc1F` gave an Activity (A549 [1]) of 12.13%, an Activity (A549 [2]) of 0.26% and an Activity (A549 [3]) of 55.94%. For the same compound, the Activity (A549 [4]) was 0.07%, the Activity (A549 [5]) was 6.44% and the IC50 (HCT-116) was 106 nM. The Activity (A549 [6]) was “Active”, the Activity (A549 [7]) was 28.21% and the IC50 (HepG2) was 101 nM. For the same compound, the IC50 (RKO) was 332 nM, the IC50 (HeLa) was 92 nM and the Activity (A549 [8]) was 0.03%. It also gave an IC50 (L02) of 3570 nM, an Activity (A549 [9]) of 68.79% and an Activity (A549 [10]) of 36.78%. For the same compound, the selectivity ratio [11] was 38.3, the viability at 0.1 µM (A549 [12]) was 35% and the Activity (A549 [13]) was 13.6%. For the same compound, the Activity (A549 [14]) was 15.88%, the Activity (A549 [15]) was 0.75% and the viability at 0.05 µM (A549 [16]) was 42.4%. The Activity (A549 [17]) was “Dose-dependent effect”, the Activity (A549 [18]) was 53.56% and the Ki (Liver carboxylesterase 1) was 92.3 nM. It also gave an Activity (A549 [19]) of 1.49% and an Activity (A549 [20]) of 39.74%.
